Rows were chosen to be rich in hits. Some 1.6% of all compounds tested hit in one or more screens of this group.
HMGR II inh: inhibitors of class II HMG-CoA reductase from Enterococcus faecalis; purified E. faecalis HMGR, NADPH absorbance 340 nm kinetic; inhibition, % at 10 µM; hit rate 0.41% among 190,000;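 active = inhibition above a set limit, the median over all tested compounds plus 3 SD, cut at about 9.5% in these data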;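 note: enzyme runs in reverse so mevalonate oxidation gives rising NADPH absorbance; 0% = complete reaction with DMSO and 100% = background rate lacking mevalonate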
Diaphorase inh: counter-screen for diaphorase-based assays: diaphorase inhibitors and chemical oxidizers; diaphorase resazurin-to-resorufin fluorescence, NADH, 16 min; bacterial (C. kluyveri) enzyme, not human; inhibition, % at 20 µM; hit rate 0.69% among 190,000; AID 1217;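 active = primary screen inhibition at 20 µM above a set limit, cut at about 50% in these data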;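 note: plate controls were DMSO with full reaction for no effect and wells lacking NADH for full effect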
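System: Bacterial diaphorase enzyme (C. kluyveri) | Incubation: 16-min room-temperature incubation before reading | Benchmarks: No-NADH positive control and DMSO neutral control | Measured by: Resorufin fluorescence 544/590 nm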
ABCG2 inh: human ABCG2 inhibition, ABCB1 as counter-screen; Q9UNQ0; IgMXP3 cells, JC-1 efflux, flow cytometry; inhibition, % at 6.6 µM; hit rate 0.1% among 190,000;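 active = inhibition above 80%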;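 note: 0% = DMSO and 100% = nicardipine control wells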
Target sequence (Q9UNQ0 whole entry, looked up): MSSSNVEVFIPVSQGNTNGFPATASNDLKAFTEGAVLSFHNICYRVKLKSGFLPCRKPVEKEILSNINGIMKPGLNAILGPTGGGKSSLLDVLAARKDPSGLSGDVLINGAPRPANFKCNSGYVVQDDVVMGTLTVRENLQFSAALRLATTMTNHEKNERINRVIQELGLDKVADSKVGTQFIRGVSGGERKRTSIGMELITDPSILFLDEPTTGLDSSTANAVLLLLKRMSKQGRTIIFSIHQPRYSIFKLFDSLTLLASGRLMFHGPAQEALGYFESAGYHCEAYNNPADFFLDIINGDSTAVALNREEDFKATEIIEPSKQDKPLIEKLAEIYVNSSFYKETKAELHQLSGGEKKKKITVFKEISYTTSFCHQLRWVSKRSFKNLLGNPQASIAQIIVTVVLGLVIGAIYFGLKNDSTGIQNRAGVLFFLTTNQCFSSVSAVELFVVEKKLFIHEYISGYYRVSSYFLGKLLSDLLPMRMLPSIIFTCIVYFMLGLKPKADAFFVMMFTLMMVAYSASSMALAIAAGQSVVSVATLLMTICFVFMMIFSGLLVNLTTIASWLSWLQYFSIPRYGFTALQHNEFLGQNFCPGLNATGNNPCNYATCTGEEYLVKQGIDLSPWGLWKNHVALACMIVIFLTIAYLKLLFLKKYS
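test system = two drug-resistant human cell lines, ABCG2 and ABCB1 | amount = 3 million cells/mL final, two lines in 1:1 ratio | reagent = JC-1 transporter substrate | doses = one concentration, 6.6 µM final | incubation = 10 min at 25 °C | signal = flow cytometric JC-1 green MFI at 530 nm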
NCF1 inh: inhibitors of human p47phox binding | p47phox/p22phox peptide binding, fluorescence polarization, 2 h | inhibition, % at 24.7 µM | hit rate 0.53% among 220,000 | AID 1274;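 active = inhibition above about 30%, limit read from the data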;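 note: 0% = p47phox with labelled peptide and 100% = labelled peptide alone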
ABCB1 block: human ABCB1 inhibition, ABCG2 as counter-screen; hit rate 0.067% among 190,000; inhibition, % at 6.6 µM; CCRF-Adr cells, JC-1 efflux, flow cytometry; in the data active = inhibition above about 40%;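 note: 0% = vehicle and 100% = reference inhibitor; higher value means more JC-1 retained so stronger ABCB1 efflux block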
Diaphorase act: counter-screen for diaphorase-based assays: diaphorase activators and chemical reducers; Diaphorase/resazurin coupled assay, resorufin fluorescence, 16 min; stronger effect = higher value; 1 = vehicle wells, 0 = NADH-free wells; activation factor at 20 µM; hit rate 0.005% among 190,000; AID 1229;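 active = diaphorase activity raised at least twofold by the compound at 20 µM; inactive = activation factor below 2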
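Material: purified diaphorase enzyme from Clostridium kluyveri / Medium: HEPES pH 7.4 buffer with MgCl2 and Tween 20 / Schedule: enzyme reaction of 16 min at room temperature / Measured by: resorufin fluorescence, excitation 544 nm, emission 590 nm / Evaluation: rise in resorufin formation, marking diaphorase activation or chemical reduction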
Numbers without * were called inactive; . = no result shown; + = active, no number.

SMILES	HMGR II inh	Diaphorase inh	ABCG2 inh	NCF1 inh	ABCB1 block	Diaphorase act
CCNc1ccc(Br)cc(C(=O)/C=C/c2ccc(Cl)cc2)c1=O	-1	47	-2	-7	-1	0.5
CC(C)n1nnnc1SCC(=O)Nc1ccc2c(c1)OCO2	0	14	1	-10	1	0.9
c1ccc(-c2nccc(-c3ccc(-n4cnc5ccccc54)cc3)n2)cc1	1	-8	7	46*	0	1.1
Nc1c(C(=O)O)ccc2c1C(=O)c1ccccc1C2=O	1	17	6	77*	0	0.8
O=[N+]([O-])c1ccc(Cl)c(S(=O)(=O)n2ccnc2)c1	.	.	.	-9	.	.
O=C(Cn1nc(C(F)F)cc1C(F)F)NNC(=S)Nc1ccc([N+](=O)[O-])cc1	-6	52*	0	-12	0	0.5
Cc1ccc2nc(N(CCCN(C)C)C(=O)CN3C(=O)c4ccccc4C3=O)sc2c1	-1	5	2	-8	2	0.9
CCOC(=O)CC(=O)CSc1nc2c(sc(=S)n2-c2ccc(OCC)cc2)c(=O)[nH]1	-3	60*	-22	-3	-6	0.4
O=C(NC1CCCC1)c1nc2c(nnn2Cc2ccccc2Cl)c(=O)[nH]1	-1	4	2	-6	0	1
CC1(C)Cc2c(sc(NC(=O)COc3cccc4ccccc34)c2C#N)C(C)(C)N1	.	.	.	51*	.	.
NNC(=O)C1CCCN1S(=O)(=O)c1ccc(Cl)cc1 (stereo unspecified)	0	-2	0	7	0	1
CCN(C(=O)c1ccc(NC(C)=O)cc1)c1ccccc1	-9	7	2	55*	0	0.9
CCCCN1C(=O)/C(=C(/C#N)C(=O)N2CCCC2)c2ccccc21	.	.	.	-15	.	.
COc1ccc(-c2nc(NC(=O)CCNC(=O)c3ccco3)sc2C)cc1	-8	26	1	-4	0	0.7
Cc1nc2c(C)cccn2c1/C(O)=C1\C(=O)C(=O)N(CCN2CCOCC2)C1c1ccncc1 (stereo unspecified)	-2	2	2	-9	1	1
Cc1cc(C(=O)CSc2nncs2)c(C)n1-c1ccc2c(c1)OCO2	-2	8	7	-11	1	0.9
CCOC(=O)Nc1ccc2c(c1)N(C(=O)N1CCN(C)CC1)c1ccccc1CC2	13*	14	0	-2	0	0.9
c1ccc2[nH]c3cc4ncnc4cc3nc2c1	-2	55*	10	-3	1	0.4
COc1ccc(/C=C/C(=O)NC(C)C)cc1Br	4	11	38	-9	1	0.9
Cc1ccnc(SCCn2c(N3CC(C)OC(C)C3)nc3c2c(=O)n(C)c(=O)n3C)n1 (stereo unspecified)	-4	4	3	-1	1	1
COc1cc(/C=C(\C#N)c2nc3ccccc3[nH]2)cc(Br)c1OCc1ccccc1	-5	9	0	-16	0	0.9
Oc1ccc(C=Nc2cccc3ncccc23)c(O)c1	-1	45	-2	-10	-1	0.5
COC(=O)c1c(NC(=O)CSc2nnc(-c3ccco3)n2Cc2ccccc2)sc(C)c1C	-1	57*	4	-54	2	0.4
Cc1ccc2sc(NNC(=O)c3cc(=O)c4ccccc4o3)nc2c1C	-4	58*	-4	-14	-1	0.4
CNc1ccc(Br)cc(C(=O)/C=C/c2cccc(OC)c2)c1=O	-4	50*	0	-6	0	0.5
SMILES	HMGR II inh	Diaphorase inh	ABCG2 inh	NCF1 inh	ABCB1 block	Diaphorase act
COc1cccc(NC(=O)CN2CCSc3ccccc32)c1	-6	5	8	-9	2	0.9
CCCC(=O)Nc1sc(C(=O)Nc2cccc(N)c2)c(C)c1C(=O)OC	17*	17	3	-17	0	0.8
O=c1sc2ccccc2n1COc1ccccc1	.	70*	.	.	.	0.3
COc1ccc(OC)c(C2CC(=O)N3CN(c4cccc(Cl)c4C)CSC3=C2C#N)c1 (stereo unspecified)	.	52*	.	.	.	0.5
CC(=O)Nc1ccc(NC(=O)CSc2ccc(-c3ccco3)nn2)cc1	0	59*	0	1	0	0.4
COc1ccc(Cl)cc1Nc1nc(-c2sc(NC(=O)c3ccccc3)nc2C)cs1	-10	8	-4	-14	-1	0.9
O=C(/C=C/Nc1ccc(Br)cc1F)c1ccco1	9.8*	34	16	-20	2	0.7
CC(C)(C)N1C(=O)Cc2c1nc(N)c1c(N)nc(N3CCCCC3CO)c(C#N)c21 (stereo unspecified)	-3	56*	0	-4	0	0.4
COc1ccc(OC)c(Nc2cc(C)nc3nc(C)nn23)c1	1	20	3	-1	0	0.8
COc1ccc(/C=C/C(=O)c2ccc(NC3=NCCCS3)cc2)cc1OC	10*	5	1	-28	1	0.9
O=C(COc1ccccc1/C=C\c1nc(O)c([N+](=O)[O-])c(=O)[nH]1)Nc1ccccc1	-8	72*	0	-20	0	0.3
Cc1[nH][nH]c(=O)c1C(c1c(C)[nH][nH]c1=O)c1cn(Cc2ccccc2Cl)c2ccccc12	67*	49	4	-13	1	0.5
CCOc1cc(CNc2ccc(O)cc2)ccc1OCc1ccc(Cl)cc1Cl	3	66*	9	0	1	0.3
COC(=O)c1ccc(OCC(=O)Nc2ccsc2C(=O)OC)cc1	12*	4	8	2	0	1
CN1CCc2nc3sc(C(=O)C45CC6CC(CC(C6)C4)C5)c(N)c3cc2C1	-8	-6	5	48*	1	1.1
C=CCOc1ccc2cccc(/C=N/NC(=O)c3cc4cc([N+](=O)[O-])ccc4s3)c2c1	4	-12	0	41*	0	1.1
CCOc1cc(/C=N/Nc2nc(-c3cccc(S(=O)(=O)N4CCCC4)c3)cs2)ccc1O	-1	7	0	-6	-1	0.9
N#CC(=C=[N-])c1nc2ccccc2nc1-[n+]1cccc(NC(=O)c2ccccc2)c1	.	.	.	53*	.	.
N#CC(=C=[N-])c1nc2ccccc2nc1-[n+]1cccc(NC(=O)c2ccc(F)cc2)c1	.	.	.	21	.	.
